Data as given in ChEMBL document CHEMBL1135973, “Synthesis and structure-activity relationships of 6,7-benzomorphan derivatives as use-dependent sodium channel blockers for the treatment of stroke” (J Med Chem, 2002).

What was measured:
[1] = molecular target: T1, Voltage-gated L-type calcium channel (Rattus norvegicus, UniProt P22002+Q02485+P27732); assay: Displacement of dihydropyridine (DHP) from the L-type calcium channel binding site; type: protein assay
[2] = molecular target: T2, Sodium channel alpha subunits; brain (Types I, II, III) (Rattus norvegicus, UniProt P04775+P04774+P08104); assay: Displacement of [3H]BTX from sodium channel of rat cerebral cortex synaptosomes; type: subcellular
Procedure, shortened: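 Synaptosomal membranes from rat cerebral cortex incubated 1 h at 37 °C with 1 nmol/L [3H]BTX-B in choline Cl/HEPES-Tris buffer pH 7.4 containing glucose, KCl and MgSO4, plus scorpion venom. Nonspecific binding defined with 100 μmol/L aconitine. Stopped by vacuum filtration through glass fiber and two buffer washes.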

[3] = molecular target: T2, Sodium channel alpha subunits; brain (Types I, II, III); assay: Displacement of [3H]-TTX from sodium channel of rat cerebral cortex synaptosomes; type: subcellular
[4] = molecular target: T2, Sodium channel alpha subunits; brain (Types I, II, III); assay: Inhibitory effect against veratridine-induced glutamate release from rat brain slices; type: functional
Procedure, shortened: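 Cross-chopped 0.2 mm slices of Chbb:Thom rat cortex or striatum preincubated 45 min at 37 °C in oxygenated Krebs–Henseleit buffer pH 7.4 with glucose, EDTA and ascorbate. Then 15 min with or without 3 μM veratridine, drug present throughout. After centrifugation, supernatant glutamate measured by HPLC with fluorimetric detection; protein by Coomassie.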

[5] = molecular target: T1, Voltage-gated L-type calcium channel; assay: Displacement of verapamil from L-type calcium channel binding site; type: protein assay
[6] = molecular target: T1, Voltage-gated L-type calcium channel; assay: Displacement of diltiazem from L-type calcium channel binding site; type: protein assay
Mus musculus [7] = species: Mus musculus; assay: Ability to block convulsions in the maximal electroshock test (MES) in mice; type: functional
Procedure, shortened: (§1)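 Male OF1 mice, groups of 10, given several doses sc; electroshock 20 mA/50 Hz/200 ms through eye electrodes 15 min after injection. Score is the percentage of animals free of tonic convulsions. ID50 for inhibition of tonic seizures obtained by log-probit analysis over three to four doses.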

Mus musculus [8] = species: Mus musculus; assay: Percent of mice that did not develop tonic convulsion in the maximal electroshock test (MES); type: functional; procedure, shortened: as §1
[9] = molecular target: T3, Sodium channel alpha subunits; brain (Types I, II, III) (Rattus norvegicus) (UniProt P04775+P04774+P08104); assay: Percent inhibition of veratridine-induced glutamate release in rat brain slices at 10000 nmol/L; type: functional, tissue-based
[10] = molecular target: T1, Voltage-gated L-type calcium channel; assay: Displacement of DHP from L-type calcium channel binding site; type: protein assay
Mus musculus [11] = species: Mus musculus; assay: Ability to block convulsions in the maximal electroshock test(MES) in mice; type: functional; conditions: read-out: ID50 (the source's name); procedure, shortened: as §1
[12] = molecular target: T3, Sodium channel alpha subunits; brain (Types I, II, III) (Rattus norvegicus); assay: Percent inhibition of [3H]BTX displacement at 10000 nmol/L; type: protein assay
[13] = read-out: ID50 (the source's name)

T3 sequence (P04775 whole entry, looked up, other chains not shown): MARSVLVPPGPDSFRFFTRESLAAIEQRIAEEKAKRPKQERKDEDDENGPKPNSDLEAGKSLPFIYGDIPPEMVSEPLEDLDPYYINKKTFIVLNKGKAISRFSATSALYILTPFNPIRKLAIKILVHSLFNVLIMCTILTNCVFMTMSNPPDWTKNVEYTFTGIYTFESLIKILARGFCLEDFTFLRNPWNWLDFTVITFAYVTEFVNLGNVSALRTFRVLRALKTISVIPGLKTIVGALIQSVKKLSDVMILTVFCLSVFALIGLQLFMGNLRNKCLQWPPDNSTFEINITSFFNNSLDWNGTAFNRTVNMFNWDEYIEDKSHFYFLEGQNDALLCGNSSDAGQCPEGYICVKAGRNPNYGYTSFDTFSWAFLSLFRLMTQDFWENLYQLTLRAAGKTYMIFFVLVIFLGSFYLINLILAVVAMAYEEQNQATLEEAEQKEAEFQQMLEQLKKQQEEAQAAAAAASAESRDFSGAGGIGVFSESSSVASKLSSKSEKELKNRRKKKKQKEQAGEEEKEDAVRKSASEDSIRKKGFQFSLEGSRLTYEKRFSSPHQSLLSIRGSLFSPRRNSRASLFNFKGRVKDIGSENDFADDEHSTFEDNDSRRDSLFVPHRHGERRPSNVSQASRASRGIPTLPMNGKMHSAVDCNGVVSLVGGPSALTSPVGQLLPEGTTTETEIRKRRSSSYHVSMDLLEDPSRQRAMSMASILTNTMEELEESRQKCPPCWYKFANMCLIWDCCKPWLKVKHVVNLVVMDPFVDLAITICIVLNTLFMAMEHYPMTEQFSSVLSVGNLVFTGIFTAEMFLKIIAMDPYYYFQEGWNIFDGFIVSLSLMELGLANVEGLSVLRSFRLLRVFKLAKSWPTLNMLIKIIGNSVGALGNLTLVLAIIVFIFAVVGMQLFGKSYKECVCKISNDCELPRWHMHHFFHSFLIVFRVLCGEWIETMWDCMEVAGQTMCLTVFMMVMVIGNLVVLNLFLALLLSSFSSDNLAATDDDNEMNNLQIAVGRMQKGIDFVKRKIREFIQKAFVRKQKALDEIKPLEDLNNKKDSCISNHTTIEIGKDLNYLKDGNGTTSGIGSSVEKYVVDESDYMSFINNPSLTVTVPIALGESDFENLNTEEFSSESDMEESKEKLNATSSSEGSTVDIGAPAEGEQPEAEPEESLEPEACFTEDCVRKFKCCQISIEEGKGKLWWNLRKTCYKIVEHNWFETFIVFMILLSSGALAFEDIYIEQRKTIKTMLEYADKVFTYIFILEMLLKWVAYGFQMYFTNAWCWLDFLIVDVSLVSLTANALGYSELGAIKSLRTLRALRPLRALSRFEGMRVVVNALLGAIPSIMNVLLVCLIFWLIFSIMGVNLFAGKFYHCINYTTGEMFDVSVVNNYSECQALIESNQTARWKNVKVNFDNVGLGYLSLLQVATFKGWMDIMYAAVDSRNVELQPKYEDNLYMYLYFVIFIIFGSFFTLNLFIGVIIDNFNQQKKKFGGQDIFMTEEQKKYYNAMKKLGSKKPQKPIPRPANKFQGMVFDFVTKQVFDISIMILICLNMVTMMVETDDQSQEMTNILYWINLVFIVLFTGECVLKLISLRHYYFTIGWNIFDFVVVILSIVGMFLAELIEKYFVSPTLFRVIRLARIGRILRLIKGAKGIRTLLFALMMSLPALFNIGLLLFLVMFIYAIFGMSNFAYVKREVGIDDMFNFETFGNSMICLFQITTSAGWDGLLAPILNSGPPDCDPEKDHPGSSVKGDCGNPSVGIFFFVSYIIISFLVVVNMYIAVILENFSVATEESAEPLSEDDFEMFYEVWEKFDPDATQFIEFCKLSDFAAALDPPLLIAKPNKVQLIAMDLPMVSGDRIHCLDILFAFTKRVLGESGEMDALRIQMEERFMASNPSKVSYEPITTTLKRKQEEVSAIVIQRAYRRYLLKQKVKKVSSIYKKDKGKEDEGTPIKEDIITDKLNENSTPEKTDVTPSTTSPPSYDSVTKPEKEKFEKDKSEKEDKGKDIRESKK
T3 sequence (P08104 whole entry, looked up, other chains not shown): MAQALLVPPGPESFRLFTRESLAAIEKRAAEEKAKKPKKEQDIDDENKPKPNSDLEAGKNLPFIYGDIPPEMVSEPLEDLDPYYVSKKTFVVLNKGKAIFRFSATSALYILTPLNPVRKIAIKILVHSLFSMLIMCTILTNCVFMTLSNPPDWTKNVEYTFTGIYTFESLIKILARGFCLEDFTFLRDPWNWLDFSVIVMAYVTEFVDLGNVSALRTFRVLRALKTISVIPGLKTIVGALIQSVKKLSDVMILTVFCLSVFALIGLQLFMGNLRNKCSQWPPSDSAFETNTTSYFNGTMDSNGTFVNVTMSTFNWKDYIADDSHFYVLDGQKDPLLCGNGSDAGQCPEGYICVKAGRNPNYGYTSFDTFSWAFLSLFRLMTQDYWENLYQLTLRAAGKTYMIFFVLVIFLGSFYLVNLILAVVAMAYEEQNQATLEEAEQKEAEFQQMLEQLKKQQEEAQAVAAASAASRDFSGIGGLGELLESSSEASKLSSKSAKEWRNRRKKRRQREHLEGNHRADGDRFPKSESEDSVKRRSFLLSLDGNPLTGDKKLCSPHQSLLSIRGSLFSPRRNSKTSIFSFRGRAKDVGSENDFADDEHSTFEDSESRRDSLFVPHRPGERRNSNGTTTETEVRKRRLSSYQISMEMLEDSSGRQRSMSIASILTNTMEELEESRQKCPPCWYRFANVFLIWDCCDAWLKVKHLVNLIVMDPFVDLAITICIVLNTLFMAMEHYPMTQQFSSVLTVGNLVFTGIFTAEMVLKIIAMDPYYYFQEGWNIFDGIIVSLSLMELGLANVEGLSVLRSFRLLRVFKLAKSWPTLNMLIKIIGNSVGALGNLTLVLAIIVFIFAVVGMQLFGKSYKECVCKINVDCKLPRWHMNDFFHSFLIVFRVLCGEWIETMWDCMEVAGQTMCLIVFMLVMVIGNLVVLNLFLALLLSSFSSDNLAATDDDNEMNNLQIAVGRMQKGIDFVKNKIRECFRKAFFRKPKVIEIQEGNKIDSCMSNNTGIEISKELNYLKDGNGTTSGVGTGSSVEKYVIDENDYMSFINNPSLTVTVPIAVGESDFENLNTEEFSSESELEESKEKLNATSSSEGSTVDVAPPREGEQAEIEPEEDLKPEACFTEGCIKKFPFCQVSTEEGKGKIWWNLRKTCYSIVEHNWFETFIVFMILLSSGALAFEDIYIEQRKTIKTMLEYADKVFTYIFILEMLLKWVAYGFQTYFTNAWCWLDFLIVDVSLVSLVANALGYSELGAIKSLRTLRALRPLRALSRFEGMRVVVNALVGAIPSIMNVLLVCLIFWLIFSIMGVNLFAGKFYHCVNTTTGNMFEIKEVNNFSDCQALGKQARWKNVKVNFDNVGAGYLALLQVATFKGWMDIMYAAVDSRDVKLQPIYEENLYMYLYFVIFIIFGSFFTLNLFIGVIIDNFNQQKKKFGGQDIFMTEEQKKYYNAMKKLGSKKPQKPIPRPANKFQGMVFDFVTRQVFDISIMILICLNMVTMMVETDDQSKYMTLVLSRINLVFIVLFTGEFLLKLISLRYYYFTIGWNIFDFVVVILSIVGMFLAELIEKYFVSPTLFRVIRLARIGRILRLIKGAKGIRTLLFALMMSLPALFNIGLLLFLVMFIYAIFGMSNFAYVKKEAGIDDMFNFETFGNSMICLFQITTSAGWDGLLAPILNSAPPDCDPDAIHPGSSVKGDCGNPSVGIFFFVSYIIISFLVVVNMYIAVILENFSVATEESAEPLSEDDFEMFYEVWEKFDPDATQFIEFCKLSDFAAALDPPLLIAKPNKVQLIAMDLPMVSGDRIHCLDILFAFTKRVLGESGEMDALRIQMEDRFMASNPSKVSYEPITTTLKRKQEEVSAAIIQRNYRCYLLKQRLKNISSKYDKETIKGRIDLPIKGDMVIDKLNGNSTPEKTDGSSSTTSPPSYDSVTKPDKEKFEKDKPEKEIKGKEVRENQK

Compound	Ki [2]	IC50 [4]	ED50 (Mus musculus [7]; [13])	also measured
CC12CCN(CCOCc3ccccc3)[C@H](Cc3c(O)cccc31)C2(C)C	20 nM	379 nmol/L	2.1 mg/kg	Ki [1]: > 10000 nM l-1; Ki [3]: > 10000 nM l-1; Ki [5]: 60 nM l-1; Ki [6]: 217 nM l-1
C[C@@H](CN1CCC2(C)c3ccc(O)cc3C[C@@H]1C2(C)C)Oc1ccccc1	149 nM	5799 nmol/L	> 30 mg/kg	Animals (Mus musculus [8]): 0%
Cc1ccc(-c2nc(CN3CCN(C(c4ccccc4)c4ccccc4)CC3)c(C)[nH]2)cc1 [LIFARIZINE]	259 nM	494 nmol/L	–	–
COC(C)CN1CCC2(C)c3cc(O)ccc3C[C@@H]1C2(C)C (stereo partly specified)	6010 nM	> 10000 nmol/L	–	inhibition [9]: 29%; ED50 (Mus musculus [7]): 0.1 mg/kg
C[C@@H](CN1CCC2(C)c3cccc(O)c3C[C@@H]1C2(C)C)OCC1CCCCC1	208 nM	975 nmol/L	> 30 mg/kg	Mice (Mus musculus [8]): 0%
C[C@@H](CN1CCC2(C)c3cccc(O)c3C[C@H]1C2(C)C)OCc1ccccc1	1330 nM	1289 nmol/L	> 100 mg/kg	Mice (Mus musculus [8]): 40%
C[C@H](CN1CCC2(C)c3ccc(O)cc3C[C@H]1C2(C)C)OCc1ccccc1	1230 nM	2676 nmol/L	> 100 mg/kg	Mice (Mus musculus [8]): 30%
C[C@@H](CN1CCC2(C)c3cccc(O)c3C[C@@H]1C2(C)C)OCc1ccccc1	43 nM	322 nmol/L	6.1 mg/kg	Ki [3]: > 10000 nM l-1; Ki [5]: 449 nM l-1; Ki [6]: 660 nM l-1; Ki [10]: > 10000 nM l-1
CO[C@@H](C)CN1CCC2(C)c3cccc(O)c3C[C@@H]1C2(C)C	783 nM	3190 nmol/L	–	ED50 (Mus musculus [7]): 1 mg/kg
Cc1cccc(C)c1OCC(C)N (stereo unspecified) [MEXILETINE]	22700 nM	47000 nmol/L	–	–
COc1ccc2c(c1)[C@]13CCCC[C@@H]1[C@H](C2)N(C)CC3 [DEXTROMETHORPHAN]	4800 nM	> 10000 nmol/L	–	inhibition [9]: 5%
CC1[C@H]2Cc3c(O)cccc3C1(C)CCN2C[C@@H](C)OCc1ccccc1 (stereo partly specified)	153 nM	452 nmol/L	3.1 mg/kg	–
C[C@H](CN1CCC2(C)c3cccc(O)c3C[C@@H]1C2(C)C)OCC1CCCCC1	241 nM	1481 nmol/L	–	ED50 (Mus musculus [11]): > 30 mg/kg; Mice (Mus musculus [8]): 0%
COC(C)CN1CCC2(C)c3c(O)cccc3C[C@@H]1C2(C)C (stereo partly specified)	8990 nM	> 10000 nmol/L	–	inhibition [9]: 23%
C[C@@H](CN1CCC2(C)c3ccc(O)cc3C[C@H]1C2(C)C)OCc1ccccc1	1870 nM	4516 nmol/L	> 100 mg/kg	Mice (Mus musculus [8]): 30%
C[C@@H](CN1CCC2(C)c3ccc(O)cc3C[C@H]1C2(C)C)Oc1ccccc1	1530 nM	6464 nmol/L	> 100 mg/kg	Animals (Mus musculus [8]): 0%

Compound	Ki [2]	IC50 [4]	ED50 (Mus musculus [7]; [13])	also measured
CO[C@@H](C)CN1CCC2(C)c3cccc(O)c3C[C@H]1C2(C)C	10000 nM	> 10000 nmol/L	–	inhibition [9]: 25%; inhibition [12]: 52%
CN(c1nc2ccccc2s1)C1CCN(C[C@H](O)COc2ccc(F)c(F)c2)CC1 [LUBELUZOLE]	203 nM	–	–	–
C[C@H](CN1CCC2(C)c3ccc(O)cc3C[C@H]1C2(C)C)Oc1ccccc1	864 nM	6340 nmol/L	–	–
CO[C@H](C)CN1CCC2(C)c3cccc(O)c3C[C@H]1C2(C)C	10000 nM	> 10000 nmol/L	–	inhibition [9]: 42%; inhibition [12]: 48%
C[C@H](CN1CCC2(C)c3ccc(O)cc3C[C@@H]1C2(C)C)OCc1ccccc1	382 nM	3177 nmol/L	35.3 mg/kg	–
C[C@H](CN1CCC2(C)c3cccc(O)c3C[C@H]1C2(C)C)OCc1ccccc1	1490 nM	3772 nmol/L	> 100 mg/kg	Mice (Mus musculus [8]): 40%
C[C@@H](CN1CCC2(C)c3ccc(O)cc3C[C@@H]1C2(C)C)OCc1ccccc1	312 nM	2300 nmol/L	10.1 mg/kg	–
COC(C)CN1CCC2(C)c3ccc(O)cc3C[C@@H]1C2(C)C (stereo partly specified)	> 10000 nM	> 10000 nmol/L	–	inhibition [9]: 21%; inhibition [12]: 45%; ED50 (Mus musculus [7]): 0.7 mg/kg
CC12CCN(CCc3ccccc3)[C@@H](Cc3cc(O)ccc31)C2(C)C	1290 nM	5029 nmol/L	–	–
CC(CN1CCC2(C)C[C@@H]1Cc1c(O)cccc12)OCc1ccccc1 (stereo partly specified)	47 nM	255 nmol/L	2.2 mg/kg	–
CC1[C@H]2Cc3c(O)cccc3C1(C)CCN2C[C@H](C)OCc1ccccc1 (stereo partly specified)	54 nM	134 nmol/L	2.4 mg/kg	–
C[C@H](CN1CCC2(C)c3cccc(O)c3C[C@@H]1C2(C)C)OCc1ccccc1	114 nM	922 nmol/L	9.4 mg/kg	Ki [3]: > 10000 nM l-1; Ki [5]: 500 nM l-1; Ki [6]: 391 nM l-1; Ki [10]: > 10000 nM l-1
CO[C@@H](C)CN1CCC2(C)c3ccccc3C[C@@H]1C2(C)C	4700 nM	~ 10000 nmol/l	–	inhibition [9]: 52%
CO[C@H](C)CN1CCC2(C)c3cccc(O)c3C[C@@H]1C2(C)C	3310 nM	4153 nmol/L	–	ED50 (Mus musculus [7]): 0.8 mg/kg
C[C@H](CN1CCC2(C)c3ccc(O)cc3C[C@@H]1C2(C)C)Oc1ccccc1	662 nM	6024 nmol/L	–	–
